# Shown are actives, neighbours in structure and some others; about 1.9% of the full set was active somewhere.
# NPY Y2 blocker = NPY-Y2 (human) receptor antagonism. P49146. NPY-Y2 expressing cells, antagonist mode. inhibition, % at 2.7 µM. 140,000 compounds, 0.99% hits; in the data active = inhibition above about 17%
# Target sequence (P49146 whole entry, looked up): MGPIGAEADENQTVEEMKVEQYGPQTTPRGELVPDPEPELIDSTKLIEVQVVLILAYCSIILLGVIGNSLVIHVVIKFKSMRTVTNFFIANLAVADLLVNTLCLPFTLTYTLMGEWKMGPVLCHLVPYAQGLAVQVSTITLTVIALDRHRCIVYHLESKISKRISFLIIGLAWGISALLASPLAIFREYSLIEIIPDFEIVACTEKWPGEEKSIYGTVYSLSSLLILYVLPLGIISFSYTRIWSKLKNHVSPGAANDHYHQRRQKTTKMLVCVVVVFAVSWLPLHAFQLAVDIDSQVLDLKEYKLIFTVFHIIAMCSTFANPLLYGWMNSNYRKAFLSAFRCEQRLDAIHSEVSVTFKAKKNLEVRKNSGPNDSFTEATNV
# NPY2 pot ag = human NPY-Y2 potentiation or agonism, primary screen; P49146; cells expressing NPY-Y2, potentiator/agonist read-out; activation, % at 3.6 µM; 220,000 compounds, 0.45% hits; AID 1359; in the data active = activation above about 27%;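 note: cells stimulated with NPY near EC25 plus isoproterenol at EC100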
# NPY Y1 blocker = antagonists of human neuropeptide Y receptor Y1. HEK293-CNG Y1 cells, membrane potential fluorescence; NPY at EC95, then isoproterenol. inhibition, % at 3.6 µM. 200,000 compounds, 1% hits;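 active = inhibition above the campaign mean inhibition of all tested compounds plus 3 SD, cut at about 20% in these data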
#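 Material: Y1- and CNG-channel-expressing HEK293 cells / Probe or stimulus: NPY 25 nM then isoproterenol 1 µM plus Ro 20-1724 25 µM / Doses: 3.6 µM single dose, DMSO 0.4% / Schedule: compound incubation 1 h at room temperature, readout 45 min post-stimulation / Signal: membrane potential fluorescence / Benchmarks: isoproterenol-only wells as full block versus NPY-plus-isoproterenol wells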
# NPY-Y1 PAM-ag = human NPY-Y1 potentiation or agonism, primary screen; 220,000 compounds, 0.37% hits; P25929; activation, % at 3.6 µM; NPY-Y1 expressing cells, potentiator/agonist activation; in the data active = activation above about 33%, passing the limit was not always enough;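 note: cells stimulated with NPY at EC10 then isoproterenol at EC100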
# Numbers stand for hits; i = inactive; nt = not tested or not shown.
SMILES,NPY Y2 blocker,NPY2 pot ag,NPY Y1 blocker,NPY-Y1 PAM-ag
Fc1ccc(Cn2c(-c3cscn3)nc3ccccc32)c(Cl)c1,i,i,i,i
CCN(c1ccc2c(c1)OCO2)S(=O)(=O)c1cc(Br)cc2c1N(C(C)=O)CC2,i,i,i,i
COc1ccccc1C(=O)C1CCCN(C(=O)c2snnc2C)C1 (stereo not given),nt,i,i,i
COc1cccc(C(=O)NCc2cn3ccsc3n2)c1,i,98,i,72
CCN1CCN(CC(O)COCC2COc3ccccc3O2)CC1 (stereo not given),nt,i,i,i
CN(C)C(=O)C1C2NC(=S)N(c3ccc(Cl)cc3)C1(C)Oc1ccc(Cl)cc12 (stereo not given),nt,89,i,92
N#Cc1nc(COc2ccc(Br)cc2)oc1N1CCCC1,22,i,27,i
CCCn1cc(CN2CCC(N3CCC(C(=O)N4CCOCC4)CC3)CC2)c(C)n1,nt,i,nt,i
O=C1c2ccccc2C(=O)c2c(NCCCN(CCO)CCO)cccc21,nt,38.9,i,52.6
Cc1cccc(OCCn2c(NC(=O)c3ccco3)nc3ccccc32)c1,37.0,i,33.5,i
O=C1Nc2ccccc2/C1=N\N=C\C1=C(N2CCOCC2)C(=C\c2ccccc2)/CC1,i,41.8,i,46.4
N#Cc1nc(COc2ccc(Cl)cc2)oc1N1CCN(Cc2ccccc2)CC1,32,i,34,i
CCOC(=O)C1=C(C)NC(=O)NC1c1ccsc1 (stereo not given),i,39.6,i,111.0
CCOC(=O)N1CCN(CC(O)COc2ccccc2C(C)(C)C)CC1 (stereo not given),i,72.0,i,71.5
N=C1C(c2ccccc2)=C(O)CN1c1cccc(O)c1,nt,i,i,i
CC(C)OC(=O)/C(=C\c1ccc2c(c1)c1ccccc1n2C)NC(=O)c1ccccc1,i,i,23,i
Cc1csc(C(=O)NN)c1N(C)C,nt,i,nt,i
Oc1ccc(N=Nc2c(O)ccc3ccccc23)cc1,i,82.0,i,86.7
C/C(=N\Nc1ccc(F)cc1F)c1cccs1,nt,i,i,i
COc1ccc(CN(C(=O)c2nsc(Cl)c2Cl)C(C(=O)NC2CCCC2)c2ccc(C)cc2)cc1 (stereo not given),22.8,i,43.9,i
CCc1ccc(-c2nc(CSCC(=O)NCc3ccco3)c(C)o2)cc1,nt,i,21.1,i
C#CCn1c(=NC(=O)CN2C(=O)CCC2=O)sc2cccc(OC)c21,nt,i,nt,i
Cc1ccc(Cn2c(-c3nonc3N)nc3ccccc32)cc1,20.8,i,23.4,i
CCCCC(C)(O)C/C=C/[C@H]1[C@H](O)CC(=O)[C@@H]1CCCCCCC(=O)OC (stereo not given in full),93.2,i,106.4,i
N#C/C(=C/c1ccc(F)cc1)c1nnc(NC(=O)c2ccccc2)s1,nt,i,nt,i
SMILES,NPY Y2 blocker,NPY2 pot ag,NPY Y1 blocker,NPY-Y1 PAM-ag
Cn1ccnc1SCC(=O)c1cc2ccccc2o1,i,i,i,i
O=C(c1nc2ccccn2c1CNCCn1ccc2ccccc21)N1CCOCC1,nt,i,nt,i
CCOC(=O)N1CCN(C(=S)Nc2cc(OC)c(OC)cc2C(=O)OC)CC1,i,i,i,i
NNC(=O)c1sccc1OCc1ccc(F)cc1,nt,i,i,i
CCN(CC)c1ccc(NC(=O)CN2CCN(S(=O)(=O)c3cc(Cl)ccc3OC)CC2)cc1,i,33,i,53
OC(COCC1COc2ccccc2O1)CN1CCN(c2ccccc2)CC1 (stereo not given),i,34.1,i,i
CC(=O)SC(C)CC(=O)NCc1ccccc1 (stereo not given),i,54.1,i,118.7
COc1ccc(CC(=O)NC(C)c2nnc(SCC(=O)Nc3ccccc3)n2C)cc1 (stereo not given),nt,i,i,i
CS(=O)(=O)N1N=C(c2cccs2)CC1c1ccc(Cl)o1 (stereo not given),nt,i,i,i
COc1cccc(NC(=O)c2ccccc2-c2nc(-c3cccc(C)c3)no2)c1,23.0,i,36.9,i
CCOC(=O)CC(=O)NC(C)(C)CCCCC(C)(C)NC(=O)CC(=O)OCC,nt,i,nt,i
CC1CN(CC(O)COc2ccccc2C(C)(C)C)CC(C)O1 (stereo not given),i,83.8,i,100.4
CN(CC(O)COc1ccccc1F)C1CCCCC1 (stereo not given),nt,i,i,i
COC(=O)[C@@H]1C(c2c(OC)cc(OC)cc2OC)=NO[C@H]1C(=O)OC,i,42,i,56
COc1ccc(CNC(=O)C(c2ccncc2)N(C(=O)Cc2cccs2)c2ccccc2)cc1 (stereo not given),i,i,i,i
CCn1nc(NS(=O)(=O)c2ccccc2)c2cc3cccc(C)c3nc21,i,i,i,i

# Source: PubChem (The Scripps Research Institute Molecular Screening Center)
